The values that follow come from ChEMBL document CHEMBL1144318, “Tryptamine-based human beta3-adrenergic receptor agonists. Part 3: improved oral bioavailability via modification of the sulfonamide moiety” (Bioorg Med Chem Lett, 2005).

As usually defined, the EC50 is the concentration that produces a half-maximal response. Read a high EC50 as a less potent agent.

Molecules are shown by their SMILES.

Assay [1] addresses T1, Beta-3 adrenergic receptor (Homo sapiens, UniProt P13945). The experiment in a line: Intrinsic activity against human beta-3 adrenergic receptor IA) as a percentage of maximal stimulation with isoproterenol. It counts as functional. The essentials: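 In CHO cells expressing low-density human β3-AR (13,000 receptors/cell), cAMP accumulation was measured. Intrinsic activity is expressed as a percentage of the maximal stimulation produced by isoproterenol.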
Target sequence in this assay (P13945 whole entry, looked up): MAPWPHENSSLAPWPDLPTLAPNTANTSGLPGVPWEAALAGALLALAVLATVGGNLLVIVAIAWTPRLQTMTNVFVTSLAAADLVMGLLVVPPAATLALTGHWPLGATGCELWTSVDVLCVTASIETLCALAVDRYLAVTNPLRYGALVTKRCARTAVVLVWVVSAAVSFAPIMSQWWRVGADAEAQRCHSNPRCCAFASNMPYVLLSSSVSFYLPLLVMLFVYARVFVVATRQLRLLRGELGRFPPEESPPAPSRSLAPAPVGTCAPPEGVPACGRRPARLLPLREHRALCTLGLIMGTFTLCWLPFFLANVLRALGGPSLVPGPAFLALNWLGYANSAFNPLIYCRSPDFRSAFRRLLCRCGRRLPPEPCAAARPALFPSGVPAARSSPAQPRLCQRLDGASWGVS

For assay [2], the target named is T2, Beta-2 adrenergic receptor (Homo sapiens, UniProt P07550). The experiment in a line: Agonistic activity was assessed by measuring cAMP accumulation in CHO cells expressing human beta-2 adrenergic receptor. It counts as functional, cell-based. Background: Changes in cAMP serve as a functional read-out for many G protein-coupled receptors.
In assay [3] the target is T1, Beta-3 adrenergic receptor. Put plainly: Agonistic activity was assessed by measuring cAMP accumulation in CHO cells expressing human beta-3 adrenergic receptor. It counts as functional, cell-based.
Target sequence in this assay (P13945 whole entry): as the sequence (P13945 whole entry, looked up) above
Assay [4] concerns Caco-2. Put plainly: Permeability of compounds was determined in Caco-2 cell monolayer permeability assay; (high). To be noted: Homo sapiens. It counts as functional, cell-based. (Caco-2 cells form a polarised layer with tight junctions and transporters.)
The test system of assay [5] is Caco-2. The experiment in a line: Permeability of compounds was determined in Caco-2 cell monolayer permeability assay; (moderate). It counts as functional, cell-based. To be noted: Homo sapiens.
In assay [6] the target is Beta-1 adrenergic receptor (Homo sapiens, UniProt P08588). The experiment in a line: Agonistic activity was assessed by measuring cAMP accumulation in CHO cells expressing human beta-1 adrenergic receptor. Type of assay: functional, cell-based.
For assay [7], the target named is T2, Beta-2 adrenergic receptor. Put plainly: Effective concentration against human beta-2 adrenergic receptor. Type of assay: functional.

T2 sequence (P07550 whole entry): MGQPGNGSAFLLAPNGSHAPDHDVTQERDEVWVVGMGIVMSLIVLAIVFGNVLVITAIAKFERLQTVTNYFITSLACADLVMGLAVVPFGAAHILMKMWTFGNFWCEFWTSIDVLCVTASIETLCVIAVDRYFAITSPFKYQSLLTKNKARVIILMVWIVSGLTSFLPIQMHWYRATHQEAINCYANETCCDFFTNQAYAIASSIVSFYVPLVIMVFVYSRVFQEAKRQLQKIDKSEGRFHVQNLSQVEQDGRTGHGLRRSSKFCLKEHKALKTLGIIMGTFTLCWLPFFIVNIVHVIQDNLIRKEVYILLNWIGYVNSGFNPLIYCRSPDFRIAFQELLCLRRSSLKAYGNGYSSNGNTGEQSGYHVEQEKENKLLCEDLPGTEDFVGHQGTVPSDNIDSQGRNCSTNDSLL
Chain of Beta-1 adrenergic receptor (P08588 whole entry): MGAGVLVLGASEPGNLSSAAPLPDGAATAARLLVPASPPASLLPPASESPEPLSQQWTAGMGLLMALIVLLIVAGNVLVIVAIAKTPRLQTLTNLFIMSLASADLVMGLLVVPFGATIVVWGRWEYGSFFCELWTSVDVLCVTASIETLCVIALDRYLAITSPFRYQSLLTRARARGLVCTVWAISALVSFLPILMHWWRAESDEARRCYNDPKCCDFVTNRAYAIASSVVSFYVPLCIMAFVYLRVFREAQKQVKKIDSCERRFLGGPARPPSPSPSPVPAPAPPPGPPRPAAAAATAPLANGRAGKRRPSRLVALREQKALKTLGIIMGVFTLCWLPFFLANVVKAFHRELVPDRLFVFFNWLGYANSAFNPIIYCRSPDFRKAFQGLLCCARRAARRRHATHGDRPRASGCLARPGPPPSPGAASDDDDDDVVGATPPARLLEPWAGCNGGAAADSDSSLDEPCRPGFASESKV

Consider `C[C@H](Cc1c[nH]c2c(OS(C)(=O)=O)cccc12)NC[C@H](O)c1cccc(NCc2ccccc2)c1`, for which, in assay [1], the IA50 stood at 87%. Moreover, the half-maximal effective concentration (EC50) in assay [2] was 16 nM; in assay [3], 11 nM. The Permeability (Papp* 10E6 cm/s) with Caco-2 [4] was 9.

`C[C@H](Cc1c[nH]c2c(OS(C)(=O)=O)cccc12)NC[C@H](O)c1cccc(NC(=O)c2ccccc2)c1`: the Permeability (Papp* 10E6 cm/s) in the assay on Caco-2 [5] was determined as 0.9. This molecule also returned an IA50 in assay [1] of 96%. Further, the figures for the EC50 in assay [6], in assay [2] and in assay [3] were 120 nM, 69 nM and 160 nM, respectively.

In the assay with Caco-2 [5], `C[C@H](Cc1c[nH]c2c(OS(C)(=O)=O)cccc12)NC[C@H](O)c1cccc(CS(=O)(=O)c2ccccc2)c1` gave a Permeability (Papp* 10E6 cm/s) of 0.9. The same molecule displayed an IA50 in assay [1] of 54%. Further, a half-maximal response in assay [3] (EC50) required 100 nM.

Take `C[C@H](Cc1c[nH]c2c(OS(C)(=O)=O)cccc12)NC[C@H](O)c1cccc(N(C)S(=O)(=O)c2ccccc2)c1`: the IA50 in assay [1] worked out at 38%. The molecule further yielded an EC50 in assay [3] of 52 nM. Further, the Permeability (Papp* 10E6 cm/s) with Caco-2 [4] is 4.7.

In assay [1], `CC/C=C/CNc1cccc([C@@H](O)CN[C@H](C)Cc2c[nH]c3c(OS(C)(=O)=O)cccc23)c1` returned an IA50 of 101%. Besides, the EC50 came to 11 nM in assay [2] and 9 nM in assay [3].

Regarding `C=C(C)CNc1cccc([C@@H](O)CN[C@H](C)Cc2c[nH]c3c(OS(C)(=O)=O)cccc23)c1`, in assay [1], the IA50 was 114%. Moreover, the EC50 in assay [2] stood at 1.5 nM; in assay [3], 17 nM.

As to `C[C@H](Cc1c[nH]c2c(OS(C)(=O)=O)cccc12)NC[C@H](O)c1cccc(NCc2ccc3ccccc3c2)c1`, the IA50 in assay [1] came to 107%. In assay [3], a half-maximal effect (EC50) was put at 2.9 nM.

Consider `CC#CCNc1cccc([C@@H](O)CN[C@H](C)Cc2c[nH]c3c(OS(C)(=O)=O)cccc23)c1`, for which the IA50 in assay [1] is 90%. The EC50 is 18 nM in assay [2] and 6.5 nM in assay [3].

In the case of `C#CCNc1cccc([C@@H](O)CN[C@H](C)Cc2c[nH]c3c(OS(C)(=O)=O)cccc23)c1`, the IA50 in assay [1] turned out to be 102%. The EC50 in assay [6] stood at 45 nM; in assay [2], 9.6 nM; in assay [3] it was 10 nM.

As to `C[C@H](Cc1c[nH]c2c(OS(C)(=O)=O)cccc12)NC[C@H](O)c1cccc(NC/C=C/c2ccccc2)c1`, in assay [1], the IA50 was 97%. For the same molecule, the results for the EC50 in assay [2] and in assay [3] were 13 nM and 1 nM, respectively.

In turn, `C[C@H](Cc1c[nH]c2c(OS(C)(=O)=O)cccc12)NC[C@H](O)c1cccc(OCc2ccccc2)c1` yielded an IA50 in assay [1] of 90%. The EC50 turned out to be 46 nM in assay [2] and 15 nM in assay [3]. The Permeability (Papp* 10E6 cm/s) in the assay on Caco-2 [4] worked out at 6.7.

In assay [1], `C[C@H](Cc1c[nH]c2c(OS(C)(=O)=O)cccc12)NC[C@H](O)c1cccc(OS(=O)(=O)c2ccccc2)c1` gave an IA50 of 60%. In assay [3], this molecule displayed an EC50 of 32 nM. In addition, in the assay with Caco-2 [4], the Permeability (Papp* 10E6 cm/s) was found to be 7.

Consider `C[C@H](Cc1c[nH]c2c(OS(C)(=O)=O)cccc12)NC[C@H](O)c1cccc(NS(=O)(=O)c2ccccc2)c1`, for which the EC50 in assay [7] stood at 19 nM; in assay [6] it was 13 nM; in assay [3] it was 0.54 nM. Further, in assay [1], the IA50 was found to be 90%.

Regarding `C=CCNc1cccc([C@@H](O)CN[C@H](C)Cc2c[nH]c3c(OS(C)(=O)=O)cccc23)c1`, the IA50 in assay [1] was 110%. The EC50 in assay [2] is 2.2 nM; in assay [3], 3.2 nM.

`C/C=C/CNc1cccc([C@@H](O)CN[C@H](C)Cc2c[nH]c3c(OS(C)(=O)=O)cccc23)c1` came in with an IA50 in assay [1] of 102%. For the same molecule, the figures for the EC50 in assay [6], in assay [2] and in assay [3] were 170 nM, 10 nM and 1.2 nM, respectively.

In the case of `CC(C)=CCNc1cccc([C@@H](O)CN[C@H](C)Cc2c[nH]c3c(OS(C)(=O)=O)cccc23)c1`, in assay [1], the IA50 was 79%. Moreover, the concentration giving a half-maximal response (EC50) in assay [6] is 160 nM; in assay [2] it was 36 nM; in assay [3], 36 nM.
